Measured values taken from publication PMC5269458 (Metallomics : integrated biometal science, 2017).
≈ marks a conversion by molar mass, not a printed value. Like-named read-outs stand apart in the source and are kept apart here. Marks after values point to notes of the source that are not given here.

Experiments:
[1] = Calcein competition assay for Cu; type: binding; conditions: 100 μM compound; HEPES pH 7.4 and SC medium pH 4.5
[2] = test system: C. neoformans wild type, H99 cells; type: cell-based, Cryptococcus neoformans; conditions: SC medium; for cellular metal content compared to the other conditions: 10 μM ligand
[3] = test system: wild-type C. neoformans H99; assay: Growth inhibition; type: cell-based, Cryptococcus neoformans; conditions: for effect of added Ag(I) on MIC: 10 μM supplemental Ag(I); for effect of added Cu(II) on MIC: 10 μM supplemental Cu(II); for effect of added Fe(III) on MIC: 10 μM supplemental Fe(III); for effect of added Zn(II) on MIC: 10 μM supplemental Zn(II); for Minimum inhibitory concentration (MIC) / MIC: 30 °C; for MIC: Cryptococcus neoformans, read-out: Minimum inhibitory concentration (MIC), supplemental [Cu] 1 mM (CuSO4); for effect of supplemental Cu on the growth inhibition by the compound: 1 mM Cu, high compound concentration (100 μM; CQ 50 μM); for growth compared to no treatment at 48 h: 100 μM compound, no supplemental Cu
[4] = Conditional Cu; type: binding
[5] = Conditional Cu; type: binding; conditions: for competition for Cu(I) with BCA or ferrozine: pH 7.4, anaerobic
[6] = Stoichiometry with Cu; type: binding; conditions: 5% DMSO in universal buffer, pH 7.4, anaerobic
Summary of the method: (§1)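 Ligand–Cu mixtures were made in 5% DMSO in Britton–Robinson universal buffer, pH 7.4. Total metal plus ligand concentration was held constant while the Cu mole fraction was varied from 0.1 to 1.0, and samples were read by UV-vis. Ligand stocks were 100 mM in DMSO. For Cu(I), the buffer (0.04 M […], H3PO4, CH3CO2H) was deoxygenated, samples were prepared and measured anaerobically in a glove box, and stock concentration was set by BCA titration at 562 nm.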

[7] = test system: WT C. neoformans; assay: Fungicidal assay; type: cell-based, Cryptococcus neoformans; conditions: 24 h in liquid culture, PyS 3 μM
[8] = test system: ctr1Δctr4Δ mutant strain of C. neoformans; assay: Growth recovery of Cu-import deficient mutant in YPEG medium; type: cell-based, Cryptococcus neoformans; conditions: YPEG medium without supplemental Cu, micromolar compound, 48 h
[9] = cited from earlier work
[10] = Stoichiometry with Cu; type: binding; conditions: 5% DMSO in universal buffer, pH 7.4
Summary of the method: as §1

[11] = test system: WT C. neoformans; conditions: with 10 μM Cu; cited from earlier work
[12] = test system: ctr1Δctr4Δ mutant strain of C. neoformans; conditions: YPEG medium; cited from earlier work
[13] = pH 7.4; ref Smith, R. M.; Martell, A. E.; Motekaitis, R. J, 2007; cited from earlier work
[14] = 10 μM ligand co-incubated with 10 μM CuSO4, 1 h
[15] = no supplemental Cu ([Cu] 0 mM), SC medium, 48 h
[16] = supplemental [Cu] 0.01 mM (CuSO4), SC medium, 48 h
[17] = supplemental [Cu] 1 mM (CuSO4), SC medium, 48 h
[18] = conditional, universal buffer pH 7.4, competition with PAR
[19] = negative log of free [Cu] at pH 7.4, total ligand 10 μM, total Cu 1 μM
[20] = conditional, universal buffer pH 7.4, competition with BCA
[21] = with 10 μM CuSO4, ThM above 6 μM

Structure (SMILES): Cc1occc(=S)c1O [ThM, thiomaltol]
- competition with calcein for Cu(II) [1]: able to compete effectively for Cu(II) at both pH values
- cell-associated Cu, Fe and Zn content ([2]; 10 μM ligand alone, 1 h): Metal accumulation did not occur
- cell-associated Cu, Fe and Zn content [2, 14]: hyper accumulation of Cu, Zn, and Fe
- effect of added Ag(I) on MIC ([3]; 48 h): no effect
- effect of added Cu(II) on MIC ([3]; 48 h): significant decrease
- effect of added Fe(III) on MIC ([3]; 48 h): did not significantly affect
- effect of added Zn(II) on MIC ([3]; 48 h): did not significantly affect
- Minimum inhibitory concentration (MIC) [3, 15]: >100 µM
- MIC in the presence of added Cu ([3]; range over low (10 μM) and high (1 mM) supplemental Cu, SC medium, 48 h): 6 to 25 µM
- Minimum inhibitory concentration (MIC) [3, 16]: 6 µM (≈ 0.853 µg/mL)
- Minimum inhibitory concentration (MIC) [3, 17]: 25 µM (≈ 3.55 µg/mL)
- Cu(II) log KML2 [4, 18]: ≥20 ^b
- pCu(II) [4, 19]: ≥15
- Cu(I) log KML2 [5, 20]: 16.4 ± 0.1
- pCu(I) [5, 19]: 12.2
- stoichiometry with Cu(I) [6]: Bis complexes
- fungicidal or fungistatic activity (CFU) [7, 21]: fungicidal
- fungicidal or fungistatic activity (CFU) ([7]; without Cu, ThM 100 μM): fungistatic
- restoration of growth of ctr1Δctr4Δ mutant [8]: restored to near wild type levels

Structure (SMILES): O=S(=O)([O-])c1ccc(-c2nnc(-c3ccccn3)nc2-c2ccc(S(=O)(=O)[O-])cc2)cc1.[Na+].[Na+] [ferrozine]
- log KFz2Cu ([9]; Cu(I) complex): 15.1

Structure (SMILES): Cc1occc(=O)c1O [Mal, maltol]
- cell-associated Cu, Fe and Zn content [2, 14]: did not dramatically alter cellular metal content
- Cu(II) log KML2 [4, 18]: 12.2 ± 0.3
- pCu(II) [4, 19]: 8.0
- competition for Cu(I) with BCA or ferrozine [5]: did not compete
- restoration of growth of ctr1Δctr4Δ mutant [8]: unable to restore growth

Structure (SMILES): CCN(CC)C(=S)SSC(=S)N(CC)CC [DSF, disulfiram]
- MIC ([3]; 48 h, SC medium, 48 h): 6 µM (≈ 1.78 µg/mL)
- restoration of growth of ctr1Δctr4Δ mutant [8]: restored to near wild type levels

Structure (SMILES): Cc1c(O)c(=O)ccn1C [Dfp, deferiprone]
- cell-associated Cu, Fe and Zn content [2, 14]: did not dramatically alter cellular metal content
- cellular metal content compared to the other conditions ([2]; 1 h): decreased cellular metal content
- Minimum inhibitory concentration (MIC) [3, 17]: >100 µM
- Cu(II) log KML2 [4, 18]: 15.3 ± 0.3
- pCu(II) [4, 19]: 11.1
- competition for Cu(I) with BCA or ferrozine [5]: did not compete
- restoration of growth of ctr1Δctr4Δ mutant [8]: unable to restore growth

Structure (SMILES): Oc1c(I)cc(Cl)c2cccnc12 [CQ, clioquinol]
- effect of supplemental Cu on the growth inhibition by the compound [3]: completely abrogated
- MIC ([3]; 48 h, SC medium, 48 h): > 50 µM
- restoration of growth of ctr1Δctr4Δ mutant [8]: unable to restore growth

Structure (SMILES): O=C(O)CN(CCN(CC(=O)O)CC(=O)O)CC(=O)O [EDTA, ethylenediamine tetraacetic acid]
- growth compared to no treatment at 48 h ([3]; SC medium): decrease in growth
- effect of supplemental Cu on the growth inhibition by the compound [3]: reversed

Structure (SMILES): [SH-].[SH-].[S]=[Mo]=[S] [TTM, tetrathiomolybdate]
- growth compared to no treatment at 48 h ([3]; SC medium): decrease in growth
- effect of supplemental Cu on the growth inhibition by the compound [3]: reversed
- Minimum inhibitory concentration (MIC) [3, 15]: higher than 100 μM

Structure (SMILES): Cc1c(O)c(=S)ccn1C [ThDfp]
- stoichiometry with Cu(II) [10]: 2L:1Cu(II)
- competition with calcein for Cu(II) [1]: able to compete effectively for Cu(II) at both pH values
- cell-associated Cu, Fe and Zn content [2, 14]: did not dramatically alter cellular metal content
- cellular metal content compared to the other conditions ([2]; 1 h): decreased cellular metal content
- growth compared to no treatment at 48 h ([3]; SC medium): decrease in growth
- effect of supplemental Cu on the growth inhibition by the compound [3]: reversed
- Minimum inhibitory concentration (MIC) [3, 15]: >100 µM
- Minimum inhibitory concentration (MIC) [3, 16]: >100 µM
- Minimum inhibitory concentration (MIC) [3, 17]: >100 µM
- Cu(II) log KML2 [4, 18]: ≥20 ^b
- pCu(II) [4, 19]: ≥15
- Cu(I) log KML2 [5, 20]: 16.4 ± 0.2
- pCu(I) [5, 19]: 12.2
- stoichiometry with Cu(I) [6]: Bis complexes
- restoration of growth of ctr1Δctr4Δ mutant [8]: unable to restore growth

Structure (SMILES): [O-][n+]1ccccc1S [PyS, pyrithione]
- stoichiometry with Cu(II) [10]: 2L:1Cu(II)
- competition with calcein for Cu(II) [1]: able to compete effectively for Cu(II) at both pH values
- cell-associated Cu, Fe and Zn content ([2]; 10 μM ligand alone, 1 h): Metal accumulation did not occur
- cell-associated Cu, Fe and Zn content [2, 14]: hyper accumulation of Cu, Zn, and Fe
- effect of added Ag(I) on MIC ([3]; 48 h): significantly lowered
- effect of added Cu(II) on MIC ([3]; 48 h): significant decrease
- effect of added Fe(III) on MIC ([3]; 48 h): did not significantly affect
- effect of added Zn(II) on MIC ([3]; 48 h): did not significantly affect
- MIC ([3]; 48 h, SC medium, 48 h): 6 µM (≈ 0.763 µg/mL)
- Cu(II) log KML2 ([4]; pH 7.4): ≥20 ^b
- pCu(II) ([4]; pH 7.4): ≥15
- Cu(I) log KML2 ([5]; pH 7.4): 17.1 ± 0.2
- pCu(I) ([5]; pH 7.4): 12.9
- stoichiometry with Cu(I) [6]: Bis complexes
- fungicidal or fungistatic activity (CFU) [7, 21]: fungicidal
- fungicidal or fungistatic activity (CFU) ([7]; without Cu, ThM 100 μM): fungicidal
- restoration of growth of ctr1Δctr4Δ mutant [8]: restored to near wild type levels

Structure (SMILES): Oc1cccc2cccnc12 [Compound 8HQ, 8-hydroxyquinoline]
- competition with calcein for Cu(II) [1]: largest pH dependence
- fungicidal activity (viable fungi) [11]: absence of detectable viable fungi
- effect of added Ag(I) on MIC ([3]; 48 h): no effect
- effect of added Cu(II) on MIC ([3]; 48 h): significant decrease
- effect of added Fe(III) on MIC ([3]; 48 h): did not significantly affect
- effect of added Zn(II) on MIC ([3]; 48 h): did not significantly affect
- MIC ([3]; 48 h, SC medium, 48 h): 6 µM (≈ 0.871 µg/mL)
- Minimum inhibitory concentration (MIC) [3, 15]: >100 µM
- restoration of growth of ctr1Δctr4Δ mutant [12]: recover growth
- Cu(II) log KML2 [13]: 22.9 ± 0.1 ^a
- pCu(II) ([4]; pH 7.4): 18.7

Structure (SMILES): O=C(N/N=C/c1ccccc1O)c1ccncc1 [SIH, salicylaldehyde isonicotinoyl hydrazine]
- Minimum inhibitory concentration (MIC) [3, 15]: higher than 100 μM
- growth with compound in combination with Cu ([3]; with 1 mM Cu, SC medium, 48 h): inhibited growth slightly

Structure (SMILES): O=C(O)c1cc(-c2cc(C(=O)O)c3ccccc3n2)nc2ccccc12.O=C(O)c1cc(-c2cc(C(=O)O)c3ccccc3n2)nc2ccccc12.[Cu+] [[Cu^I(BCA)2]^3−]
- Log K ([9]; constant in fitting model, universal buffer pH 7.4 with 5% DMSO): 17.7[45]

Structure (SMILES): Cc1cc(-c2ccc(S(=O)(=O)O)cc2)c2ccc3c(-c4ccc(S(=O)(=O)O)cc4)cc(C)nc3c2n1 [BCS, bathocuproine disulfonic acid]
- Minimum inhibitory concentration (MIC) [3, 15]: higher than 100 μM

Structure (SMILES): O=C(O)c1ccc(-n2nc(-c3ccccc3O)nc2-c2ccccc2O)cc1 [deferasirox]
- growth compared to no treatment at 48 h ([3]; SC medium): decrease in growth
- effect of supplemental Cu on the growth inhibition by the compound [3]: reversed
